Test results published in ChEMBL document CHEMBL4350954, “Identification of Thienopyrimidine Scaffold as an Inhibitor of the ABC Transport Protein ABCC1 (MRP1) and Related Transporters Using a Combined Virtual Screening Approach” (J Med Chem, 2019).

What was measured:
Assay type in all cases: cell-based
[1] = molecular target: T1, Multidrug resistance-associated protein 1 (Homo sapiens, UniProt P33527); test: Inhibition of MRP1 in human COR-L23/R cells assessed reduction in tritiated daunomycin efflux incubated for 2 hrs by radioactivity-based assay
T1 sequence (P33527 whole entry): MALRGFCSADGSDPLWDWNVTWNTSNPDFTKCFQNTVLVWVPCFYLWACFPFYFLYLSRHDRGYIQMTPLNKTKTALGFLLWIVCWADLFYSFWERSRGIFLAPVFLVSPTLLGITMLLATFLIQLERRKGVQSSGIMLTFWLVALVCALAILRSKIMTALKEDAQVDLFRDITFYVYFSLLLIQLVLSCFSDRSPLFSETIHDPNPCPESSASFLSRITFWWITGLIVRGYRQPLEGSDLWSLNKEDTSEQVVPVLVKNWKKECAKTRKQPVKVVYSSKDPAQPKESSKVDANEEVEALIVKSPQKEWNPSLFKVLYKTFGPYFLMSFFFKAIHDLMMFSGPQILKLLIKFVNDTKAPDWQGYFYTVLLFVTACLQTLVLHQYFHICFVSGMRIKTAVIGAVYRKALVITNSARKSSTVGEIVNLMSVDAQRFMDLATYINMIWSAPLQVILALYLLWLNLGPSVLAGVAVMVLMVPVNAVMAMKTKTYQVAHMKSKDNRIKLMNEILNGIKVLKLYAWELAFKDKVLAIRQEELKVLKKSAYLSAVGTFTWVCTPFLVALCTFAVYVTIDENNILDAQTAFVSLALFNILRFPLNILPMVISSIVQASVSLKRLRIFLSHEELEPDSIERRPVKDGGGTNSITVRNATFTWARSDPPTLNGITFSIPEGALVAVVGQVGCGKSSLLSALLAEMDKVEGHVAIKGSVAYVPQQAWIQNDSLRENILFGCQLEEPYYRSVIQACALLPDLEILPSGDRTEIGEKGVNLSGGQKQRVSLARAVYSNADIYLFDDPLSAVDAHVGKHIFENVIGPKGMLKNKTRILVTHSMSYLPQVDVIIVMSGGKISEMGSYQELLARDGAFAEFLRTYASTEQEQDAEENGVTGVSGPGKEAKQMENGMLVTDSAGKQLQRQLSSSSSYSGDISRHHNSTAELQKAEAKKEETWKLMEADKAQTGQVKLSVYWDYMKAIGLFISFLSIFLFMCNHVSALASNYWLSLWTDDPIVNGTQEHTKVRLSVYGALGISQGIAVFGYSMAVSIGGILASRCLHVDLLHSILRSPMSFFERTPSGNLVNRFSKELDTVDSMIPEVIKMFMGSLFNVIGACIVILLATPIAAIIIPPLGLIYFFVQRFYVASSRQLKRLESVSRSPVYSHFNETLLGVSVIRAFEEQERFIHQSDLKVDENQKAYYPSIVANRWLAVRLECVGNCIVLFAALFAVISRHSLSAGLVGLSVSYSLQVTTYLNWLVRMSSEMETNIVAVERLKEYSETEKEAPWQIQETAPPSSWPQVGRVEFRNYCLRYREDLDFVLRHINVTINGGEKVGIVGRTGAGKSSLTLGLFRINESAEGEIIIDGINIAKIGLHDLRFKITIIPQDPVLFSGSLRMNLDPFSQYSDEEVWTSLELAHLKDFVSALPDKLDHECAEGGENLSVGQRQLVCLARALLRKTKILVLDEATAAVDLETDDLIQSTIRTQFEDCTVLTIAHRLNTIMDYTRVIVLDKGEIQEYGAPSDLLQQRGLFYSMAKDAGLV

[2] = molecular target: ABCC1 (MRP1) (Homo sapiens, UniProt P33527); test: Inhibition of ABCC1 in human H69AR cells at 10 uM preincubated for 30 mins followed by calcein-AM addition measured at 60 secs time interval by fluorescence assay relative to control; settings: probe calcein-AM
ABCC1 (MRP1), sequence (P33527 whole entry): as above
How it was run: (§1)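 Calcein AM accumulation assay in H69AR small-cell lung cancer cells, which express only ABCC1. Inhibited efflux lets calcein AM build up intracellularly, where esterases cleave it to fluorescent calcein. The screen used 10 µM, scaled to a standard ABCC1 inhibitor at 10 µM as 100%. Hits reaching ≥20% inhibition (+SEM) went on to IC50 curves, constrained to that 100% maximum. Values are means of ≥3 independent experiments in duplicate ± SEM.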

[3] = molecular target: T1, Multidrug resistance-associated protein 1; test: Inhibition of ABCC1 in human H69AR cells preincubated for 30 mins followed by calcein-AM addition measured at 60 secs time interval by fluorescence assay; how it was run: as §1
[4] = molecular target: ABCB1 (P-gp) (Homo sapiens, UniProt P08183); test: Inhibition of ABCB1 in human A2780/ADR cells at 10 uM preincubated for 30 mins followed by calcein AM addition and measured at 60 secs time interval by fluorescence assay relative to cyclosporine A; settings: probe calcein AM
ABCB1 (P-gp), sequence (P08183 whole entry): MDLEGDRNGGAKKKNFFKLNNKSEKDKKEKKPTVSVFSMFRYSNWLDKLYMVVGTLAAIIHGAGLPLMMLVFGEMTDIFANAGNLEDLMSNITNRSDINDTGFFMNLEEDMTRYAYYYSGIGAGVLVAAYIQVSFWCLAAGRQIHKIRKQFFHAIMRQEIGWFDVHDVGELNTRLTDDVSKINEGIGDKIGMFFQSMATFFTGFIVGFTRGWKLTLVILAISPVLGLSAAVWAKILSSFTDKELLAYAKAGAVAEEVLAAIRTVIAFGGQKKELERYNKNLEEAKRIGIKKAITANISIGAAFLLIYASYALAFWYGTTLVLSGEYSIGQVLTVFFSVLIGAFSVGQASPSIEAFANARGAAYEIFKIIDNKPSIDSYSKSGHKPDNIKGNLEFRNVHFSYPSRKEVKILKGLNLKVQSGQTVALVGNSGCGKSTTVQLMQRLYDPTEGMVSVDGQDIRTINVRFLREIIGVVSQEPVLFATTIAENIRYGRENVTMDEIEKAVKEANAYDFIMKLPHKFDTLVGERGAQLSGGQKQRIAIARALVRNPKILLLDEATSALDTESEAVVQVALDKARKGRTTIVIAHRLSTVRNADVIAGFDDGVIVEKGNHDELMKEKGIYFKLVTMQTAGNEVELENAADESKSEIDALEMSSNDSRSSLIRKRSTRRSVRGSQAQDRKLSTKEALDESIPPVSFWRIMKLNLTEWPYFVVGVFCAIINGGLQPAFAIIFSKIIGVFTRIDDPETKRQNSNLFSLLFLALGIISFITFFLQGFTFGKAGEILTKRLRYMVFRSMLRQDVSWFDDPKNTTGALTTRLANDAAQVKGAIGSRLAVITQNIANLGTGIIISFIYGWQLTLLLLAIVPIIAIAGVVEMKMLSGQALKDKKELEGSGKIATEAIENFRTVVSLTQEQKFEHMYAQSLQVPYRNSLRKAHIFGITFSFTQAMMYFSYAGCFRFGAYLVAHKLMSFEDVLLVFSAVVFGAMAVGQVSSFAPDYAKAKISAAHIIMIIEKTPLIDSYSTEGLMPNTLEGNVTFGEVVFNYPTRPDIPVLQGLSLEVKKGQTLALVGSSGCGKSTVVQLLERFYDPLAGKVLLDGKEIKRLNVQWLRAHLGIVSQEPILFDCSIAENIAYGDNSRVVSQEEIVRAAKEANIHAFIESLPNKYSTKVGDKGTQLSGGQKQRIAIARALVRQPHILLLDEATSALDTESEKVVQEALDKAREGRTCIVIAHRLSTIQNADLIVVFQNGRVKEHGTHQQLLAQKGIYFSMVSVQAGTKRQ

[5] = molecular target: ATP-dependent translocase ABCB1 (Homo sapiens, UniProt P08183); test: Inhibition of ABCB1 in human A2780/ADR cells preincubated for 30 mins followed by calcein AM addition and measured at 60 secs time interval by fluorescence assay
ATP-dependent translocase ABCB1, sequence (P08183 whole entry): as above

[6] = molecular target: T2, ABCG2 (BCRP) (Homo sapiens, UniProt Q9UNQ0); test: Inhibition of ABCG2 (unknown origin) expressed in MDCK2 cells co-expressing BCRP (unknown origin) assessed as effect on pheophorbide A accumulation at 10 uM pre-incubated for 20 mins followed by pheophorbide A addition and measured after 120 mins by flow cytometric analysis relative to Ko143; settings: probe pheophorbide A
T2 sequence (Q9UNQ0 whole entry): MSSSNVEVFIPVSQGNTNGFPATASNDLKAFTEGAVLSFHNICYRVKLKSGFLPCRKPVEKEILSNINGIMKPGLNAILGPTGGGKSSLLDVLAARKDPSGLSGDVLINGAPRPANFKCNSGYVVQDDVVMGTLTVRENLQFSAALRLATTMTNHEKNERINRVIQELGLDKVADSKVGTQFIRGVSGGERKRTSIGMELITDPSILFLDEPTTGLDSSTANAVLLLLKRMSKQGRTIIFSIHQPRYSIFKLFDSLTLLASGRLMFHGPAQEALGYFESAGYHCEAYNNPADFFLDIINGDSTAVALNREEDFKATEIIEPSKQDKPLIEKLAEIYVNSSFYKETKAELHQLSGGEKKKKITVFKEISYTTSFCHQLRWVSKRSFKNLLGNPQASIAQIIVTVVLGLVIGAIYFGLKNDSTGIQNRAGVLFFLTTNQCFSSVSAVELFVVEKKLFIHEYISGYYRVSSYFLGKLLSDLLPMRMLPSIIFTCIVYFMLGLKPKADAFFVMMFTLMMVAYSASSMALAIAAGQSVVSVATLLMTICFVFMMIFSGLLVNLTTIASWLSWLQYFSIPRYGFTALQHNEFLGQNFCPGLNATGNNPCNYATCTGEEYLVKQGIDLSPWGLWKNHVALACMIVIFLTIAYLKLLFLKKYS
How it was run: (§2)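 Pheophorbide A accumulation assay in ABCG2-transfected MDCK II BCRP cells. Ko143 at 10 µM set 100% and no compound set 0%. Screening was at 10 µM; compounds reaching >20% (+SEM) got IC50 curves constrained to the Ko143 maximum at 10 µM. Values are reported as mean ± SEM.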

[7] = molecular target: T3, Broad substrate specificity ATP-binding cassette transporter ABCG2 (Homo sapiens, UniProt Q9UNQ0); test: Inhibition of ABCG2 (unknown origin) expressed in MDCK2 cells co-expressing BCRP (unknown origin) assessed as effect on pheophorbide A accumulation pre-incubated for 20 mins followed by pheophorbide A addition and measured after 120 mins by flow cytometric analysis; how it was run: as §2
T3 sequence (Q9UNQ0 whole entry): T2 sequence (Q9UNQ0 whole entry)

| IC50 [1] [µM] | inhibition at 1 min, 10 µM [2] [%] | IC50 [3] [µM] | inhibition at 1 min, 10 µM [4] [%] | IC50 [5] [µM] | inhibition at 2 h, 10 µM [6] [%] | IC50 [7] [µM] | SMILES |
| --- | --- | --- | --- | --- | --- | --- | --- |
| 0.122 |  |  |  |  |  |  | CCOC(=O)Cn1c2cccc(C(N)=O)c2c2ncnc(N3CCN(CCc4ccc(F)c(F)c4)CC3)c21 |
|  | ≥ 20 | 22.7 | ≥ 20 | 4.83 | ≥ 20 | 1.39 | Cc1nc2cc(NC(=O)C3CCCN(c4cc(-n5cccn5)ncn4)C3)ccc2s1 (stereo not drawn) |
|  | ≥ 20 | 36.3 | ≥ 20 | 17.7 | ≥ 20 | 10.2 | C[C@@]1(C(=O)Nc2ccc(F)nc2)CCCN1c1nc(Nc2cc(C3CC3)n[nH]2)c2cccn2n1 [BMS-754807] |
|  |  |  | ≥ 20 | 15.6 |  |  | Cc1ccccc1-n1c(SCC(=O)N2CCN(Cc3ccccc3)CC2)nnc1-c1cccnc1 |
|  |  |  | ≥ 20 | 15.4 | ≥ 20 | 11.2 | Fc1ccccc1N1CCN(Cc2csc(-c3ccc4c(c3)OCO4)n2)CC1 |
|  |  |  |  |  | ≥ 20 | 10.4 | O=C(c1ccc2c(c1)OCCO2)C1CCN(C(=O)c2ccc(-n3cccn3)cc2)CC1 |
|  |  |  | ≥ 20 | 14.5 | ≥ 20 | 11.8 | CCCc1cc(N2CCN(CCOc3cccc4ccccc34)CC2)n2nc3nc(C)cc(C)c3c2n1 |
|  |  |  | ≥ 20 | 31 | ≥ 20 | 14.4 | O=C(CSc1nnc(-c2ccc(F)cc2)o1)N1CCN(Cc2ccc3c(c2)CCO3)CC1 |
|  | ≥ 20 | 39.3 | ≥ 20 | 27.8 | ≥ 20 | 16 | O=C(c1cc(-c2cccnc2)nc2ccccc12)N1CCN(Cc2cccs2)CC1 |
|  |  |  | ≥ 20 | 2.81 | ≥ 20 | 8.68 | Cc1cc(C)c2c(n1)sc1c(N3CCN(Cc4ccccc4Cl)CC3)ncnc12 |
|  |  |  | ≥ 20 | 26.4 |  |  | Cc1ccccc1-n1nnnc1SCC(=O)N1CCN(Cc2ccccc2)CC1 |
|  |  |  |  |  | ≥ 20 | 15.4 | N#Cc1ccc(CN2CCN(C(=O)c3cn(Cc4ccccc4)nc3-c3cccnc3)CC2)cc1 |
